Results on nine compounds are retold here after ChEMBL document CHEMBL1121472, “Derivatives of 5-hydroxy-6-methyl-2-aminotetralin” (1980).

Active and inactive are the calls of the source. No cut-off for these calls is given here.

Assay [1] has as its system Felis catus. Briefly: Inhibition of chronotropic response to cardioaccelerator nerve stimulation in the cat at 10 uM/kg; NA denotes inactive. The class given is functional, organism-based. An outline of the steps: (§1)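 Cats were bilaterally vagotomized and pretreated iv with atropine sulfate (0.2 mg/kg). Right postganglionic cardioaccelerator nerves were placed on bipolar electrodes and stimulated at 2 Hz, 5-ms pulses, for 30 s at 20–25 V. Heart rate was recorded by cardiotachometer, femoral arterial pressure was monitored, and drugs were given iv via a femoral vein catheter. ED50 is in μmol/kg with 95% CL. Blockade was tested with haloperidol 0.1 mg/kg.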

For assay [2], the species on record is Felis catus. Briefly: Inhibition of chronotropic response to cardioaccelerator nerve stimulation in the cat. The class given is functional. An outline of the steps: as §1
Assay [3] has as its system Rattus norvegicus. In words: Compound was evaluated for rotational behavior in rats and (contralateral turning) circling response were recorded at a dose of 400 umol/Kg; IA=Inactive. Format: functional, organism-based.
Assay [4] has as its system Rattus norvegicus. Briefly: Compound was evaluated for rotational behavior in rats and (contralateral turning) circling response were recorded at a dose of 14.0 umol/kg; IA = inactive. Format: functional, organism-based. An outline of the steps:
(§2)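 Male Sprague Dawley rats received a unilateral stereotaxic injection of 6-hydroxydopamine hydrobromide (6 μg in 3 μL) into the substantia nigra region (anterior 24, lateral 1.8, vertical 7.0). Drug was then given sc, and contralateral turns were counted over the next 1 h and reported as turns/h at the stated dose.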

For assay [5], the system named is Felis catus. In words: Inhibition of chronotropic response to cardioaccelerator nerve stimulation in the cat; NI denotes no inhibition up to 1.55 uM/kg. The class given is functional, organism-based. An outline of the steps: as §1
For assay [6], the system named is Rattus norvegicus. In words: Compound was evaluated for rotational uM/kg. The class given is functional, organism-based. An outline of the steps: as §2
The test system of assay [7] is Felis catus. In words: Inhibition of chronotropic response to cardioaccelerator nerve stimulation in the cat; NA denotes inactive uM/kg. The class given is functional, organism-based. An outline of the steps:
as §1

Assay [8] concerns Canis familiaris. In words: Compound was evaluated for emesis action in dogs administered subcutaneously; NA denotes inactive. Format: functional, organism-based. Particulars: Canis lupus familiaris. An outline of the steps: (§3)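 Five adult mongrel dogs, housed singly with food ad libitum, were given drug solutions sc, and vomiting frequency was counted over 1 h. Three doses of apomorphine hydrochloride (0.08, 0.16, 0.32 μmol/kg) as reference and three of the test compound were compared by a 3 × 3 parallel line bioassay to give relative potency with 95% confidence limits.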

For assay [9], the species on record is Felis catus. In words: Inhibition of chronotropic response to cardioaccelerator nerve stimulation in the cat; NA denotes inactive. Format: functional, organism-based. An outline of the steps:
as §1

The subject of assay [10] is Canis familiaris. Briefly: Compound was evaluated for emesis action in dogs, administered subcutaneously; NA denotes inactive. Format: functional, organism-based. Particulars: Canis lupus familiaris. An outline of the steps: as §3
In assay [11] the test system is Canis familiaris. Briefly: Compound was evaluated for emesis action in dogs, administered subcutaneously; Range is (0.02-0.08). Format: functional, Canis lupus familiaris.
The subject of assay [12] is Rattus norvegicus. In words: Compound was evaluated for rotational behavior in rats and (contralateral turning) circling response were recorded at a dose of 0.41 umol/Kg. The class given is functional. An outline of the steps: as §2
Assay [13] relates to Rattus norvegicus. In words: Compound was evaluated for rotational behavior in rats and (contralateral turning) circling response were recorded at a dose of 11.7 umol/Kg. The class given is functional. An outline of the steps:
as §2

In assay [14] the test system is Rattus norvegicus. In words: Compound was evaluated for rotational behavior in rats and (contralateral turning) circling response were recorded at a dose of 5.85 umol/Kg. Format: functional. An outline of the steps: as §2

For the compound `CCCNC1CCc2c(ccc(C)c2O)C1` (configuration not stated), in the assay on Felis catus [1], the ED50 (in general, the dose that gives a 50% effect, or the effect in half of the subjects) was “inactive”.
`Br.CCN(CC)C1CCc2c(ccc(C)c2O)C1` (configuration not stated) yielded an ED50 in the assay listed under Felis catus [2] of 0.48 µmol/kg. In addition, the Rotational behavior entry in the assay with Rattus norvegicus [3] is “inactive”.
In the case of `Cc1ccc2c(c1O)CCC(N(C)C)C2` (configuration not stated), in the assay with Rattus norvegicus [4], the Rotational behavior result was “inactive”.
Consider `Cc1ccc2c(c1O)CCC(N)C2` (configuration not stated), for which, in the assay on Felis catus [5], the ED50 entry is “No inhibition”. The Activity entry in the assay on Rattus norvegicus [6] is “NI”.
Turning to `CNC1CCc2c(ccc(C)c2O)C1` (configuration not stated), the ED50 entry in the assay on Felis catus [7] was “inactive”. Moreover, in the assay with Canis familiaris [8], the Potency ratio entry was “inactive”.
As for `Cc1ccc2c(c1O)CCC(NC(C)C)C2` (configuration not stated), the ED50 entry in the assay listed under Felis catus [9] is “inactive”. For the same compound, the Potency ratio entry in the assay on Canis familiaris [10] was “inactive”.
For the compound `CN1CCc2cccc3c2[C@H]1Cc1ccc(O)c(O)c1-3` [APOMORPHINE], in the assay filed under Felis catus [2], the 50% effective dose (ED50) is 0.022 µmol/kg. In addition, the Potency ratio in the assay with Canis familiaris [11] was found to be 0.046. In the assay on Rattus norvegicus [12], this compound registered a Rotational behavior of 175.21 turns hr-1.
`Br.CCCN(CCC)C1CCc2c(ccc(C)c2O)C1` (configuration not stated) gave an ED50 in the assay listed under Felis catus [2] of 0.025 µmol/kg. Besides, the values for the Rotational behavior in the assay with Rattus norvegicus [13] and with Rattus norvegicus [14] were 346.86 turns hr-1 and 131.43 turns hr-1, respectively.
In the case of `CCNC1CCc2c(ccc(C)c2O)C1` (configuration not stated), the ED50 result with Felis catus [7] was “inactive”.
